Tests used:
[1] = test system: New Zealand albino rabbits; assay: In vivo tolerance study; settings: rabbit eye, scale 0-3, n = 3
Method in brief: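 Male New Zealand albino rabbits (1.5–2.0 kg) free of ocular inflammation, housed at 25 ± 2 °C, 75% RH, 12:12 h light cycle. Nine animals were split into three groups of three. […] Macroscopic signs were graded at 0.5, 4.0 and 16.0 h, and scores were summed into an overall irritation index.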

[2] = Pharmacokinetic study; type: in vivo; settings: rabbit plasma, n = 3; for T max: 5 IU kg^−1, HPLC; for AUC0–12: 5 IU kg^−1, trapezoidal method, mean ± SD
[3] = test system: diabetic rabbits (streptozotocin); assay: In vivo anti-diabetic study; set-up: species or system rabbit; settings: at 4 h, subcutaneous injection, n = 3
Method in brief: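 Male New Zealand albino rabbits (1.5–2.0 kg) made diabetic by intravenous streptozotocin (65 mg kg−1, in citrate buffer pH 5.0) given in the evening for three days. Baseline blood glucose was taken on day 1 after overnight fasting. Blood glucose was followed over time and expressed as % of initial level, n = 3 per group.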

[4] = rabbits, administered topically via ocular route; ref 25 (Yamamoto et al., 1989); cited from earlier work
[5] = 0.5 h after single instillation of 50 μl
[6] = 4.0 h after single instillation of 50 μl
[7] = 16.0 h after single instillation of 50 μl

## Insulin [Plain insulin solution]
[1]; [5]
  Conjunctiva grade: 0
  Cornea grade: 0
  Discharge grade: 0
  Lids grade: 0
[1]; [6]
  Conjunctiva grade: 0
  Cornea grade: 0
  Discharge grade: 1
  Discomfort grade: 0
  Lids grade: 0
[1]; [7]
  Conjunctiva grade: 0
  Cornea grade: 0
  Discharge grade: 0
  Discomfort grade: 0
  Lids grade: 0
[2]; ocular instillation
  T max: 19.8 min
  AUC0–12: 1870 ± 1700 ng·h/mL

## Subcutaneous insulin injection: subcutaneous injection of human insulin solution
[3]
  drop in blood glucose level: 71.08 ± 3.24
[2]; subcutaneous injection
  T max: 30 min
  AUC0–12: 197380 ± 2760 ng·h/mL

## insulin
[4]
  bioavailability: less than 1%

Reference: article PMC9058365 (RSC Advances, 2020)
